Screening data as filed in PubChem BioAssay.
MLLE-PAM2 inh: inhibitors of PABP1 MLLE–PAM2 peptide binding, primary screen, biochemical, fluorescence polarization, FITC-PAM2, GST-MLLE; Polyadenylate-binding protein 1 (Homo sapiens), P11940; inhibition, % at 20 µM; 0.36% of 360,000 active; in the data active = inhibition above about 35%, passing the limit was not always enough;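 also: plate controls were DMSO wells with GST-MLLE for no effect and wells lacking GST-MLLE protein for full effect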
Target sequence (P11940 whole entry, looked up): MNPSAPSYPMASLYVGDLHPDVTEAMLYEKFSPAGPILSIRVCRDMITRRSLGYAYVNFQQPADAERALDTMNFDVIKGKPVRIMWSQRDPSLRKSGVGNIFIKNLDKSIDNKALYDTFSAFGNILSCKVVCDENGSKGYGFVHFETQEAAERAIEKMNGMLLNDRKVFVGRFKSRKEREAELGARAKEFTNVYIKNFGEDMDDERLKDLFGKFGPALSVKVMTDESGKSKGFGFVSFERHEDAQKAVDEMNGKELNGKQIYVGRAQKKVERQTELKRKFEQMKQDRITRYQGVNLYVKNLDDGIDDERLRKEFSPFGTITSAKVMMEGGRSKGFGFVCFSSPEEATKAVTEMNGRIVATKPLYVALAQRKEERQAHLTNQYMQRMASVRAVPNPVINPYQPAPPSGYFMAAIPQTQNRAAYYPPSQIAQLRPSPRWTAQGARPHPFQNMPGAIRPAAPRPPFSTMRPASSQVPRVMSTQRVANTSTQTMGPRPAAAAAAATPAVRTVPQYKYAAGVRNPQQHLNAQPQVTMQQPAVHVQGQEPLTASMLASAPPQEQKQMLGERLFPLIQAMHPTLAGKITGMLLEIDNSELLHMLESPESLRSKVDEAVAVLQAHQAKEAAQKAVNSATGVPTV
SKN-1 inh: suppressors of acrylamide-induced Pgst-4::GFP reporter in worms, primary screen, SKN-1 inhibitor project, whole organism, uHTS, GFP/RFP fluorescence ratio, strain VP596 | C. elegans VP596 Pgst-4::GFP/RFP ratio, 24 h | inhibition, % at 21.8 µM | 0.49% of 360,000 active | AID 624304, 2012;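 active = interference check ratio from 0.5 to 1.5 plus GFP to RFP signal ratio inhibition reaching or exceeding a fixed threshold, cut at about 30% in these data, passing the limit was not always enough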
MT1-MMP act inh: blockers of MT1-MMP proenzyme processing, primary screen, HT1080 RFP-PRO-GFP cells, GFP/RFP fluorescence; Matrix metalloproteinase-14 (Homo sapiens), P50281; GFP/RFP ratio fluorescence, overnight; percent of plate control window, DMSO zero; GFP/RFP ratio change, % at 20 µM; 0.061% of 360,000 active; AID 651647, 2012;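 active = GFP/RFP ratio change of at least 30% with cell ATP level not reduced by more than half and red fluorescence within 50% of control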
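Assay system: HT1080 RFP-PRO-GFP cells. Benchmarks: DMSO vehicle wells and RFP-L50D-GFP reporter cell wells. Times: overnight cell settling, then overnight compound exposure, 37 °C, 5% CO2. Compound: 20 µM single dose, 1% DMSO. Read-out basis: GFP/RFP fluorescence ratio.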
eIF4H inh: human eIF4H binding inhibitors, primary screen, translation initiation inhibitor project, biochemical, uHTS, fluorescence polarization | Eukaryotic translation initiation factor 4H (Homo sapiens), Q15056 | eIF4H fluorescence polarization binding assay | inhibition, % at 35 µM | 0.94% of 290,000 active | AID 2012, 2009;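 also: calls also rest on retests at 20 µM and on dose response follow-up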
PABP FP inh: PABP poly(A) RNA binding inhibitors, primary screen, biochemical, fluorescence polarization, uHTS; Polyadenylate-binding protein 1 (Homo sapiens), P11940; AID 2014, 2009; calls only at 35 µM; 1% of 290,000 active;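 also: calls also rest on retests at 20 µM and on dose response follow-up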
* = called active by the depositor; i = inactive; ? = inconclusive; nt = no result shown; + = active, no number; ! = repeats disagree. Only some compounds are listed: those with a hit (about 1.8% of all), similar ones and a draw of the others. Unless noted, no rule for the calls is given here.

SMILES	MLLE-PAM2 inh	SKN-1 inh	MT1-MMP act inh	eIF4H inh	PABP FP inh
ClCCN(CCCl)c1ccc(C=NNc2ncccn2)cc1	4.8	12.3	4.5	nt	nt
NC(=O)OCCSc1nnc(-c2cccc(C(N)=S)c2)o1	41.3*	-7.6	5.7	1.5	i
C[C@]12CCC3C(CC[C@H]4C[C@H](O)[C@H](O)C[C@]34C)C1CC[C@@H]2O (some centres not stated)	0.8	16.7	3.6	nt	nt
CCN(CC)P(=O)(NC(=O)c1cccn1C)N(CC)CC	-12.8	-3.7	0.1	4.4*	?
C=C1C(O)(c2ccccc2)C2CC[N+]1(C)CC2 (configuration not stated)	-127.4	6.2	-2.0	-8.4	+
O=C(O)c1cc[c]([Hg][Cl])cc1	30.4	45.2*	-2.0	nt	nt
CCn1c(O)c(C(=O)CC2NCCc3ccccc32)c(=O)n(CC)c1=S (configuration not stated)	-87.2	51.3*	-16.7	67.2	i
COc1cccc(N2C(=O)NC(=O)/C(=C/c3ccc([N+](=O)[O-])s3)C2=O)c1	14.3	17.3	-28.0	51.3	+
Cc1ccc(/C=C2/C(=O)NC(=O)N(CCc3ccc(F)cc3)C2=O)o1	-30.3	50.4	-44.3	?	+
CC[C@@H](O)C[C@H]1CCC[C@@]2(C[C@@H]3OC(=O)/C=C/[C@@](C)(O)[C@@H](O)[C@H](C)[C@@H](O)[C@H](OC4CCC(N(C)C)C(C)O4)[C@@H](O)[C@](C)(O)CCCCC/C=C/[C@@H]4CC(C)(C)O[C@@]4(O)C[C@H](O2)[C@H]3C)O1 (some centres not stated)	-3.4	19.2	14.7	nt	nt
Cc1cc(/C=C2\C(=O)NC(=O)N(c3ccc(Cl)cc3)C2=O)c(C)n1-c1cccc(C(=O)O)c1	-11.4	0.8	-11.0	?	+
NCCc1cc(O)c(O)cc1O	46.8*!	75.7	1.9	nt	nt
ClCCN(CCCl)c1ccc(C=Cc2ccncn2)cc1	-71.3	54.0*	-84.2	nt	nt
O=Cc1cn(CCCOc2ccccc2)c2ccccc12	-13.8	5.8	-5.6	?	+
C=C1N2CCC(CC2)C1(O)c1ccc(C)cc1 (configuration not stated)	-8.6	1.6	-3.9	-6.0	i
Cc1ccc(/C=C2\C(=O)NC(=S)N(c3ccccc3F)C2=O)s1	10.1	19.5	23.3	10.2	i
COc1ccc(CN2Cc3cnnn3-c3ccccc3C2C)cc1 (configuration not stated)	17.8	0.6	4.8	nt	nt
NCCc1ccccc1	0.6	9.5	1.6	nt	nt
O=[N+]([O-])c1ccc(N2CCCC2)c2ccncc12	-35.3	35.4*	25.6	-14.5	i
NC(Cc1ccccc1Cl)c1nn[nH]n1 (configuration not stated)	-4.5	22.8	-0.5	nt	nt
O=C1NC(=O)N(CCc2ccc(F)cc2)C(=O)/C1=C/c1ccco1	-30.0	12.7	-20.0	98.5	i
COc1ccc(CCN)cc1O	-10.3	-14.6	5.7	nt	nt
CCCCCn1c(N)c(C(=O)NCCN2CCOCC2)c2nc3ccccc3nc21	-3.3	34.0*	-12.6	5.1	i
Cc1cc(/C=C2\C(=O)NC(=O)N(c3ccc(Br)cc3)C2=O)c(C)n1-c1cc(C(=O)O)cc(C(=O)O)c1	-7.9	17.1	-12.9	46.5	i
COc1ccccc1OCCCn1cc(C=O)c2ccccc21	9.6	-11.3	3.7	-0.7	i
SMILES	MLLE-PAM2 inh	SKN-1 inh	MT1-MMP act inh	eIF4H inh	PABP FP inh
NCCc1ccc(S(N)(=O)=O)cc1	-2.3	7.9	-1.5	+	+
COc1ccccc1N1C(=O)NC(=O)/C(=C/c2ccc([N+](=O)[O-])s2)C1=O	nt	nt	nt	51.3*	+
COc1ccc2ccccc2c1CNCCc1ccccc1	-9.0	-8.4	1.7	0.9	i
CCN(CC)c1ccc(C=C2C(=O)N(C)C(=S)N(C)C2=O)o1	-127.6	38.1*	-106.8	?	i
O=C1/C(=C\c2cc3c(cc2Br)OCO3)N2CCC1CC2	17.5	6.3	-0.1	70.2*	+
N#Cc1ncc(N=Cc2ccc(N(CCCl)CCCl)cc2)s1	-16.5	9.7	6.1	nt	nt
CC=C(CC)C1(CC)C(=O)NC(=S)NC1=O	8.3	-2.6	2.7	nt	nt
COc1ccc(N2C(=O)NC(=O)/C(=C\c3ccc([N+](=O)[O-])s3)C2=O)cc1	4.8	13.1	15.8	46.2	i
CN(C)c1ccc(/C=C2\C(=O)NC(=O)N(CCc3ccc(F)cc3)C2=O)cc1	-116.1	59.5	6.6	110.7*	+
O=C1NC(=O)N(Cc2ccc(F)cc2)C(=O)/C1=C\c1ccc(N2CCCC2)cc1	-141.2	38.9*	19.6	?	?
Fc1cccc(F)c1-c1nc(-c2ccc(Cl)cc2)no1	5.2	57.4*	-1.3	-1.7	i
CCOC(=O)c1c(NC(=O)c2c(N)n(CCCOC)c3nc4ccccc4nc23)sc2c1CCCC2	4.0	7.8	-5.6	?	+
CS(=O)(=O)c1ccc(C2=C(CNC(=O)c3nccs3)[C@H]3CC[C@@H](C2)N3CCOc2ccccc2)cc1	7.2	-4.1	2.3	nt	nt
Cc1ccc(/C=C2\C(=O)NC(=S)N(c3ccc(F)cc3)C2=O)s1	10.2	35.7*	-7.5	14.9	i
COC(=O)C1=C(c2ccc(F)cc2OCc2ccccc2)C[C@@H]2CC[C@H]1N2C(=O)NCCN1CCOCC1	-2.9	8.2	-3.0	nt	nt
CCOC(=O)[C@]12Cc3cc(C)ccc3[C@H]1N(C1CCCCC1)C(=O)c1cc(OC)ccc12	nt	5.3	-24.7	nt	nt
Nc1ccc2c3c(cccc13)CC2	92.8	2.7	-184.5	70.0*	+
CCOC(=O)CC1c2ccccc2-n2nncc2CN1CC1CCCCC1 (configuration not stated)	-1.8	-11.0	-1.0	nt	nt
COc1ccc(/C=C2/C(=O)NC(=O)N(C3CCCCC3)C2=O)cc1CSc1ccccn1	nt	nt	nt	9.4	i
O=c1[nH]c(=O)n(Cc2ccccc2)c(O)c1C=NCCCO	-95.6	-15.6	-55.1	53.9*	+
CC(=NNC(=S)N1CC2CCC(CC2)C1)c1nccs1	13.4	2.2	6.2	nt	nt
COC(=O)C1=C(c2c(C)noc2C)C[C@@H]2CC[C@H]1N2C(=O)NCc1ccco1	-1.3	7.9	0.3	nt	nt
COc1ccc(C=C2C(=O)N(C)C(=O)N(C)C2=O)cc1CSc1ccccn1	11.7	-10.8	-1.7	?	+
Cc1[nH]c2ccccc2c1CN1CCCCC1	-8.0	1.0	-1.9	nt	nt
O=S(=O)(c1cc(Cl)cc(Cl)c1)N1Cc2cc(N3CCOCC3)ccc2-n2nncc2C1	-8.4	-12.3	2.0	nt	nt
O=C(N/N=C/c1c(O)n(Cc2ccccc2)c(=O)[nH]c1=O)c1ccccc1O	-18.0	36.7*	9.7	3.7	i
